Experimental data published in ChEMBL document CHEMBL5058577, “EUbOPEN Chemogenomics Library 2 (Multiplex)” (2022).

System: Fibroblast
Assay: Multiplex assay against human fibroblast
Assay type: toxicity, cell-based
Method in brief: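 Cells stained live at seeding with Hoechst33342, BioTracker Green Microtubule Cytoskeleton Dye, MitoTracker Red and Annexin V Alexa Fluor 680 were imaged on a CQ1 microscope at 37°C and 5% CO2 after compound addition. Their classification by CellPathfinder machine-learning gating ran from Hoechst high-intensity objects versus normal cells, to healthy, pyknosed or fragmented nuclei among normal cells, to mitotic or apoptotic among pyknosed cells. Tubulin, mitochondrial-mass and membrane-permeability phenotypes are per cents of healthy-nucleus cells.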

[1] = 12 h, 1 µM, compound concentration 1 uM, replicate 1
[2] = 12 h, 1 µM, compound concentration 1 uM, replicate 2
[3] = 12 h, 10 µM, compound concentration 10 uM, replicate 1
[4] = 12 h, 10 µM, compound concentration 10 uM, replicate 2
[5] = 24 h, 1 µM, compound concentration 1 uM, replicate 1
[6] = 24 h, 1 µM, compound concentration 1 uM, replicate 2
[7] = 24 h, 10 µM, compound concentration 10 uM, replicate 1
[8] = 24 h, 10 µM, compound concentration 10 uM, replicate 2
[9] = 48 h, 1 µM, compound concentration 1 uM, replicate 1
[10] = 48 h, 1 µM, compound concentration 1 uM, replicate 2
[11] = 48 h, 10 µM, compound concentration 10 uM, replicate 1
[12] = 48 h, 10 µM, compound concentration 10 uM, replicate 2

O=C(O)CCC/C=C\CC1C(O)CC(O)C1/C=C/C(O)COc1cccc(Cl)c1 (centres undefined) [CLOPROSTENOL]
Population Apoptotic (%) [1]: 41% | Population Fragmented Nuclei (%) [1]: 15% | Population Healthy Nuclei (%) [1]: 68% | Population Hoechst High Intensity Objects (%) [1]: 0% | Population Membrane Permeable-Phenotype (%) [1]: 0% | Population Mitochondria Different-Phenotype (%) [1]: 2% | Population Mitotic Cells (%) [1]: 58% | Population Normal (%) [1]: 100% | Population Pyknosed Nuclei (%) [1]: 15% | Population Tubulin-Different-Phenotype (%) [1]: 22% | Total Cell Count [1]: 153 | Population Apoptotic (%) [2]: 20% | Population Fragmented Nuclei (%) [2]: 22% | Population Healthy Nuclei (%) [2]: 52% | Population Hoechst High Intensity Objects (%) [2]: 2% | Population Membrane Permeable-Phenotype (%) [2]: 8% | Population Mitotic Cells (%) [2]: 80% | Population Normal (%) [2]: 97% | Population Pyknosed Nuclei (%) [2]: 25% | Population Tubulin-Different-Phenotype (%) [2]: 52% | Total Cell Count [2]: 141 | Population Apoptotic (%) [3]: 38% | Population Fragmented Nuclei (%) [3]: 23% | Population Healthy Nuclei (%) [3]: 58% | Population Hoechst High Intensity Objects (%) [3]: 12% | Population Membrane Permeable-Phenotype (%) [3]: 0% | Population Mitochondria Different-Phenotype (%) [3]: 4% | Population Mitotic Cells (%) [3]: 61% | Population Normal (%) [3]: 87% | Population Pyknosed Nuclei (%) [3]: 18% | Population Tubulin-Different-Phenotype (%) [3]: 31% | Total Cell Count [3]: 212 | Population Apoptotic (%) [4]: 23% | Population Healthy Nuclei (%) [4]: 43% | Population Hoechst High Intensity Objects (%) [4]: 4% | Population Membrane Permeable-Phenotype (%) [4]: 11% | Population Mitochondria Different-Phenotype (%) [4]: 9% | Population Mitotic Cells (%) [4]: 76% | Population Normal (%) [4]: 95% | Population Pyknosed Nuclei (%) [4]: 34% | Population Tubulin-Different-Phenotype (%) [4]: 53% | Total Cell Count [4]: 105 | Population Apoptotic (%) [5]: 41% | Population Fragmented Nuclei (%) [5]: 19% | Population Healthy Nuclei (%) [5]: 62% | Population Hoechst High Intensity Objects (%) [5]: 0% | Population Membrane Permeable-Phenotype (%) [5]: 1% | Population Mitochondria Different-Phenotype (%) [5]: 3% | Population Mitotic Cells (%) [5]: 58% | Population Normal (%) [5]: 99% | Population Pyknosed Nuclei (%) [5]: 18% | Population Tubulin-Different-Phenotype (%) [5]: 26% | Total Cell Count [5]: 161 | Population Apoptotic (%) [6]: 18% | Population Fragmented Nuclei (%) [6]: 27% | Population Healthy Nuclei (%) [6]: 49% | Population Hoechst High Intensity Objects (%) [6]: 3% | Population Membrane Permeable-Phenotype (%) [6]: 7% | Population Mitochondria Different-Phenotype (%) [6]: 5% | Population Mitotic Cells (%) [6]: 81% | Population Normal (%) [6]: 96% | Population Pyknosed Nuclei (%) [6]: 23% | Population Tubulin-Different-Phenotype (%) [6]: 53% | Total Cell Count [6]: 144 | Population Apoptotic (%) [7]: 41% | Population Fragmented Nuclei (%) [7]: 24% | Population Healthy Nuclei (%) [7]: 57% | Population Hoechst High Intensity Objects (%) [7]: 12% | Population Membrane Permeable-Phenotype (%) [7]: 2% | Population Mitochondria Different-Phenotype (%) [7]: 3% | Population Mitotic Cells (%) [7]: 58% | Population Normal (%) [7]: 87% | Population Pyknosed Nuclei (%) [7]: 18% | Population Tubulin-Different-Phenotype (%) [7]: 24% | Total Cell Count [7]: 218 | Population Apoptotic (%) [8]: 59% | Population Fragmented Nuclei (%) [8]: 28% | Population Healthy Nuclei (%) [8]: 50% | Population Hoechst High Intensity Objects (%) [8]: 3% | Population Membrane Permeable-Phenotype (%) [8]: 7% | Population Mitotic Cells (%) [8]: 40% | Population Normal (%) [8]: 96% | Population Pyknosed Nuclei (%) [8]: 21% | Population Tubulin-Different-Phenotype (%) [8]: 57% | Total Cell Count [8]: 107 | Population Apoptotic (%) [9]: 65% | Population Fragmented Nuclei (%) [9]: 21% | Population Healthy Nuclei (%) [9]: 59% | Population Hoechst High Intensity Objects (%) [9]: 2% | Population Membrane Permeable-Phenotype (%) [9]: 2% | Population Mitochondria Different-Phenotype (%) [9]: 2% | Population Mitotic Cells (%) [9]: 34% | Population Normal (%) [9]: 97% | Population Pyknosed Nuclei (%) [9]: 19% | Population Tubulin-Different-Phenotype (%) [9]: 25% | Total Cell Count [9]: 156 | Population Apoptotic (%) [10]: 36% | Population Fragmented Nuclei (%) [10]: 37% | Population Healthy Nuclei (%) [10]: 43% | Population Hoechst High Intensity Objects (%) [10]: 3% | Population Membrane Permeable-Phenotype (%) [10]: 12% | Population Mitochondria Different-Phenotype (%) [10]: 10% | Population Mitotic Cells (%) [10]: 64% | Population Normal (%) [10]: 96% | Population Pyknosed Nuclei (%) [10]: 18% | Population Tubulin-Different-Phenotype (%) [10]: 63% | Total Cell Count [10]: 137 | Population Apoptotic (%) [11]: 46% | Population Fragmented Nuclei (%) [11]: 25% | Population Healthy Nuclei (%) [11]: 57% | Population Hoechst High Intensity Objects (%) [11]: 13% | Population Membrane Permeable-Phenotype (%) [11]: 0% | Population Mitochondria Different-Phenotype (%) [11]: 2% | Population Mitotic Cells (%) [11]: 53% | Population Normal (%) [11]: 86% | Population Pyknosed Nuclei (%) [11]: 16% | Population Tubulin-Different-Phenotype (%) [11]: 30% | Total Cell Count [11]: 205 | Population Apoptotic (%) [12]: 55% | Population Fragmented Nuclei (%) [12]: 41% | Population Healthy Nuclei (%) [12]: 49% | Population Hoechst High Intensity Objects (%) [12]: 8% | Population Membrane Permeable-Phenotype (%) [12]: 4% | Population Mitochondria Different-Phenotype (%) [12]: 4% | Population Mitotic Cells (%) [12]: 44% | Population Normal (%) [12]: 91% | Population Pyknosed Nuclei (%) [12]: 9% | Population Tubulin-Different-Phenotype (%) [12]: 61% | Total Cell Count [12]: 108
